Assay [1] addresses T1, Oxysterols receptor LXR-beta (Homo sapiens) (UniProt P55055).
T1 sequence (whole entry): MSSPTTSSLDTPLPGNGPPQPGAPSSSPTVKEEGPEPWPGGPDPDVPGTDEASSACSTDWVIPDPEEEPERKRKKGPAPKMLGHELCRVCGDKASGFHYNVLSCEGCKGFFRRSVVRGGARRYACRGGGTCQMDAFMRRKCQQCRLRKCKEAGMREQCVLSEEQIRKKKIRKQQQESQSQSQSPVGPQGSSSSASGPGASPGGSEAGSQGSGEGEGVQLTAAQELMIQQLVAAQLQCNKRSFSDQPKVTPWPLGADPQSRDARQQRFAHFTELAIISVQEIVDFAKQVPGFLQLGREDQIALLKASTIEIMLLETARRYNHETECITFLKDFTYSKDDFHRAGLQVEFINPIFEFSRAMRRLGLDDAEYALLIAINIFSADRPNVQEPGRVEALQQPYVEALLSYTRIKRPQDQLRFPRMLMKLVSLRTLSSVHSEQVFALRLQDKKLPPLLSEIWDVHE
Briefly: Activation of full length LXRbeta expressed in african green monkey COS7 cells co-transfected with RXRalpha assessed as increase in LXR-response element driven luciferase reporter gene transactivation after 24 hrs. It counts as cell-based. To be noted: COS-7. In a few lines:
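Transient LXR/RXRα luciferase reporter assay in COS cells with β-galactosidase as internal control. Cells treated 24 h with test compounds at 10 or 30 μM, or TO901317 at 100 nM, in the presence of compactin to deplete endogenous LXR ligands. Luciferase activity in cell extracts normalized to β-galactosidase and expressed as fold induction over vehicle-treated cells.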
(In general: Reporter assays use an easily measured gene product as a stand-in for the process of interest.)

The target of assay [2] is T1, Oxysterols receptor LXR-beta (Homo sapiens). Briefly: Agonist activity at full length LXRbeta expressed in african green monkey COS1 cells co-transfected with RXRalpha assessed as increase in LXR-response element driven luciferase reporter gene transactivation at 10 to 30 uM after 24 hrs. As to conditions: COS-1.
For assay [3], the target named is T2, Oxysterols receptor LXR-alpha (Homo sapiens) (UniProt Q13133).
T2 sequence (whole entry): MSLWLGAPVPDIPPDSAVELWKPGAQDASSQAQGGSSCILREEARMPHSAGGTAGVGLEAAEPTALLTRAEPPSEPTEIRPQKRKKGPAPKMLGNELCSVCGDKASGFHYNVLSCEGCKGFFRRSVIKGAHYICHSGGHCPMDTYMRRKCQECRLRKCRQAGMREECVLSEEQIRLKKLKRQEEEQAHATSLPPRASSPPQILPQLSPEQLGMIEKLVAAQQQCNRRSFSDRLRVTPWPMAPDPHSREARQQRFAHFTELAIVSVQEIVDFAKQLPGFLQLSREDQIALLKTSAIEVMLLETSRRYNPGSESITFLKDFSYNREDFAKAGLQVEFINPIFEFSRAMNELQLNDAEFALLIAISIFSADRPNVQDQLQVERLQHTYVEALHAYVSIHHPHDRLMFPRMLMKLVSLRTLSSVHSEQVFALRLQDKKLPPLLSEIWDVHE
Nature of the assay: Agonist activity at full length LXRalpha expressed in african green monkey COS1 cells co-transfected with RXRalpha assessed as increase in LXR-response element driven luciferase reporter gene transactivation at 10 to 30 uM after 24 hrs. To be noted: COS-1.

Activity calls are given as the source filed them. No cut-off for these calls is given here.

Take `Oc1ccc2c(c1)CCc1ccc(cc1)Oc1cc(ccc1O)CCc1ccc-2c(O)c1`: the outcome in assay [1] was inactive.
As for `COc1ccc2c(c1)CCc1ccc(cc1)Oc1cc(ccc1OC)CCc1ccc-2c(OC)c1`, the result in assay [2] and in assay [3] was inactive.
As for `COc1ccc2c(c1)CCc1ccc(cc1)Oc1cc(ccc1O)CCc1ccc-2c(OC)c1`, the result in assay [2] and in assay [3] was inactive.
Take `COc1ccc2cc1Oc1ccc(cc1)CCc1cc(O)ccc1-c1ccc(cc1O)CC2`: the result in assay [2] and in assay [3] was inactive.
`COc1ccc2c(c1)CCc1ccc(cc1)Oc1cc(ccc1OC)CCc1ccc-2c(O)c1`: the outcome in assay [2] and in assay [3] was inactive.
`COc1cc2ccc1-c1ccc(O)cc1CCc1ccc(cc1)Oc1cc(ccc1O)CC2`: the outcome in assay [2] and in assay [3] was inactive.
With `COc1ccc2c(c1)CCc1ccc(cc1)Oc1cc(ccc1O)CCc1ccc-2c(O)c1`, the result in assay [2] and in assay [3] was inactive.
Consider `COc1ccc2cc1Oc1ccc(cc1)CCc1cc(O)ccc1-c1ccc(cc1OC)CC2`, for which the outcome in assay [2] and in assay [3] was inactive.
